Assay outcomes deposited in PubChem by several laboratories.
HNF4A DNA FP: change in binding of human HNF4 alpha to DNA; P41235; AID 1224865; HNF4a-FITC DNA binding, fluorescence polarization, 1 h; 360,000 tested, 0.3% active; activity change, % at 10 µM; in the data active means activity change above about 30%, passing the limit was not always enough
Target sequence (P41235 whole entry, looked up): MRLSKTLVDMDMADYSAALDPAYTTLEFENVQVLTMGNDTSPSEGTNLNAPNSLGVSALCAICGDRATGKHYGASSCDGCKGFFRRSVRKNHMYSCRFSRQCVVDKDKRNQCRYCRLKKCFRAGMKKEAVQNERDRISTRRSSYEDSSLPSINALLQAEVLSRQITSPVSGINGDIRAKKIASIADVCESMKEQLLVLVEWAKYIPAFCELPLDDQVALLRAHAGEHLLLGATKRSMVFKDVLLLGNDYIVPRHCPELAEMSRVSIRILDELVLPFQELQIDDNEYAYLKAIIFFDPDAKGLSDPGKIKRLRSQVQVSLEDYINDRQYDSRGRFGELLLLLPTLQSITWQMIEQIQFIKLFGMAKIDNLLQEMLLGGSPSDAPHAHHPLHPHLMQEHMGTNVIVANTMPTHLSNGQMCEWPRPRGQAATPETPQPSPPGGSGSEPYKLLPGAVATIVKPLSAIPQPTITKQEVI
TPT1 inhibitor: C. albicans TPT1 enzyme inhibition. recombinant caTPT1, FP RNA substrate dephosphorylation. inhibition, % at 5 µM. 300,000 tested, 0.81% active. AID 1962;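 active means inhibition above the mean of all tested compounds plus 3 SD, set per screening campaign, cut at about 24% in these data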;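 further: plate controls were DMSO alone for no effect and ferristatin control at 100 nM for full effect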
CSN inh: CSN deneddylation inhibition. Purified CSN, SCF-Nedd8-OG deneddylation, fluorescence polarization. inhibition, % at 12.5 µM. 360,000 tested, 0.38% active;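 active means pattern-corrected inhibition above about 35%, with an unprinted fluorescence ratio check between 0.5 and 1.5, limit read from the data, passing the limit was not always enough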;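 further: 0% = enzyme with substrate and 100% = substrate without enzyme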
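Assay system: Purified human Csn5 enzyme expressed in HEK293T cells | Amount: Enzyme 0.24 nM | Measured by: Fluorescence polarization readout | Medium: Tris/NaCl/DTT buffer, pH 7.5 | Compound dosing: One concentration, 12.5 µM, 0.25% DMSO | Times: 90 min incubation of compound, enzyme and substrate at room temperature | Control set: no-enzyme wells high, enzyme-with-substrate wells low | Read-out: % inhibition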
IDE cell inh: inhibitors of human insulin-degrading enzyme in cells. inhibition, % at 5.59 µM. P14735. 320,000 tested, 0.41% active. HEK cells, FAbetaB cleavage, fluorescence polarization. AID 434962;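 active means percent inhibition above the average of all tested compounds plus 3 SD, set per screening campaign, cut at about 16% in these data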;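 further: IDE supplied by intact live HEK cells; FP after avidin binding of uncleaved biotin substrate so inhibition keeps polarization high; 0% = DMSO wells and 100% = 60 µM reference IDE inhibitor Ii1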
IDE cell activ: IDE (human) activation, cell-based. P14735. HEK cells, FAbeta-B cleavage, fluorescence polarization; 0% vehicle, 100% cell-free pure enzyme wells. activation, % at 5.96 µM. 340,000 tested, 0.073% active. AID 493087;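 active means activation above the mean of all tested compounds plus 3 SD, set per screening campaign, cut at about 17% in these data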
TPT1 inh confirm: confirmation of Candida albicans TPT1 inhibitors; shares compounds with TPT1 inhibitor; AID 2149; inhibition, % at 5 µM; recombinant caTPT1, fluorescence polarization, RNase T1 coupled; 2,400 tested, 74% active;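 active means inhibition above the primary screen limit, the mean inhibition of all tested compounds plus 3 SD, cut at about 25% in these data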
RNase T1 counter: counter-screen for TPT1 inhibitors: inhibitors of Aspergillus oryzae RNase T1. 2,400 tested, 83% active. shares compounds with TPT1 inhibitor. inhibition, % at 5 µM. RNase T1 cleavage, fluorescence polarization, 1536-well;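 active means inhibition above the solvent-only control well mean plus 3 SD, limit set per screening run, cut at about 23% in these data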;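 further: plate controls were DMSO wells with enzyme for no effect and wells without RNase T1 for full effect; inhibitors block cleavage so intact labeled substrate keeps polarization high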
An asterisk follows results filed as active; / = not tested or not shown. Shown are actives, neighbours in structure and some others; about 1.4% of the full set was active somewhere.

SMILES | HNF4A DNA FP | TPT1 inhibitor | CSN inh | IDE cell inh | IDE cell activ | TPT1 inh confirm | RNase T1 counter
Oc1[nH]c2ccccc2c1N=Nc1ccccc1F | 72 | 138* | -96 | 6 | -18 | 129* | 130*
CCc1ccc(/C=C/c2c[nH]c3ccccc23)[n+](CC)c1 | 17 | 31* | 1 | 8 | -7 | 29* | 38*
CCOc1ccc(/C=C/C(=O)c2cc(Br)ccc(=O)c2O)cc1 | -7 | 24* | 18 | 0 | -4 | 32* | 41*
O=C1/C(=C/Nc2ccc3c(c2)OCO3)CCc2ccccc21 | 49* | 83* | 13 | 7 | -2 | 57* | 74*
Cc1cc(C)c2nc(NNC(=O)c3cc(=O)c4ccccc4o3)sc2c1 | 12 | 25* | 10 | 2 | 0 | 27* | 41*
Nc1sc2c(c1C(=O)NCCc1ccccc1)CCCC2 | -2 | / | 7 | / | / | / | /
COc1cc(OC)c(OC)cc1/C=C/c1cc(C(F)(F)F)[nH]c(=O)n1 | -4 | 73* | 13 | -1 | -1 | 72* | 81*
CC[C@H](C)/C=C(C)/C=C/C(=O)Cc1cc(O)c(C)c(O)c1C=O | 36 | 34* | 34 | 4 | 2 | 31* | 41*
Cc1ccccc1CNS(=O)(=O)c1c(C(=O)N2CCCCC2)c(C)n(C)c1C | -1 | 2 | -1 | 2 | 4 | / | /
COC(=O)c1ccccc1-c1ccc(/C=N/NC(=O)c2cc3ccccc3o2)o1 | 1 | -2 | -4 | 5 | -3 | / | /
NC(=O)C1CCN(C(=O)Cc2ccsc2)CC1 | 0 | 2 | 2 | 9 | -1 | / | /
CCC1(CC)NC(=O)N(CC(=O)Nc2sc3c(c2C(N)=O)CCC3)C1=O | 3 | 28* | 41* | 4 | 5 | 37* | 48*
CN(C)CCCn1c(N)c(S(=O)(=O)c2ccccc2)c2nc3ccccc3nc21 | -21 | -4 | -3 | 10 | / | / | /
Oc1ccccc1N=Nc1nc(-c2ccccc2)c(-c2ccccc2)[nH]1 | 23 | 46* | 5 | -4 | 13 | 58* | 69*
COc1ccc(NC(=O)c2cc(S(=O)(=O)Nc3ccc(OC)cc3)cs2)cc1 | 1 | 47* | -5 | 0 | 3 | 5 | 7
Cc1ccccc1-n1c(SCC(=O)NC(N)=O)nc2sc(-c3ccccc3)cc2c1=O | 1 | 31* | 5 | 2 | -5 | 6 | 11
C=CCNc1nc(N)c([N+](=O)[O-])c(Nc2cccc(Cl)c2)n1 | 1 | 36* | 1 | 3 | 2 | 3 | 5
CCOc1ccc(C2C(C#N)=C(N)SC(N)=C2C#N)cc1OC | / | 115* | / | 20* | / | 39* | 56*
CCN=c1scc(-c2ccc3c(c2)NC(=O)CO3)n1N=C1CCCC1 | 23 | 43* | 7 | 6 | 7 | 39* | 50*
CC(=O)Oc1cccc(N2C(=O)c3cccc4c([N+](=O)[O-])ccc(c34)C2=O)c1 | -17 | 43* | -6 | 12 | -8 | 43* | 59*
CS(=O)(=O)/C(C#N)=C/c1cccn1S(=O)(=O)c1cccc2ccccc12 | 2 | / | -1 | / | / | / | /
O=C(N/C=C/c1ccco1)OCc1ccccc1 | 14 | 31* | 3 | 2 | 1 | 19 | 31*
CCCCCN(C(=O)CCC(=O)OCC(=O)N(C)c1ccccc1)c1c(N)n(CCCC)c(=O)[nH]c1=O | -5 | 0 | -2 | 0 | 2 | / | /
CC(=O)N1CCc2c(sc(NC(=O)c3cccc(N4C(=O)CCC4=O)c3)c2C(N)=O)C1 | 34 | 33* | 25 | 5 | 1 | 41* | 56*
CN(C)c1ccc(CC(=O)N2CCCCC2c2cc(C(=O)Nc3ccccc3)no2)cc1 (stereo not drawn) | 0 | / | 3 | / | / | / | /
Cc1ccc(S(=O)(=O)N2[C@H](CC(=O)Oc3ccccc3)OC[C@@H]2C(C)C)cc1 | 2 | / | -4 | / | / | / | /
Cc1ccc(/C=C2\SC(=S)N(CCC(=O)NNC(=O)c3cccc(O)c3)C2=O)cc1 | 2 | 4 | 1 | 9 | -8 | / | /
